Assay [1] has as its system MRC5. Description: inhibitory concentration against anti-human coronavirus (HCoV) was determined in MRC-5 cells (human fibroblasts); Inactive. In kind it is functional, cell-based. Summed up: (§1)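 MRC-5 human fibroblasts (1.0×10^5 cells/mL in 3% FBS-DMEM) seeded and held 24 h at 37 °C, then infected with HCoV strain 229E at 20 TCID₅₀/well for 2 h at 37 °C. Compound added afterwards at various concentrations, in triplicate. Cell viability read by XTT after 4 days at 37 °C. Actinomycin D served as positive control.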

Assay [2] in a line: Effective dose for inhibition of intercellular adhesion molecule 1 (ICAM 1) expression. In kind it is functional.
Assay [3] has as its system MRC5. Description: inhibitory concentration against anti-human coronavirus (HCoV) was determined in MRC-5 cells (human fibroblasts). In kind it is functional, cell-based. The method, boiled down: as §1

Values after ≈ are worked out from the molar mass of the structure shown. Numbered stars: 1 amine (or outer) side, 2 acyl side, 3 side chain; on linkers, the order of the positions; unused ones are H or OH. Bridge positions count the residues as written; N and C are the ends. Square brackets hold non-standard residues; d marks the D form. Peptide text beside a SMILES is read from it. I, II: the chains in the order shown. Actinocin(1to9) = Cc1c2oc3c(C)ccc(C(=O)[*:2])c3nc-2c(C(=O)[*:1])c(N)c1=O; NMeV = CN[C@H](C(=O)O)C(C)C; Sar = CNCC(=O)O

The source of these data is ChEMBL document CHEMBL1137851, “2-Substituted benzoxazinone analogues as anti-human coronavirus (anti-HCoV) and ICAM-1 expression inhibition agents” (Bioorg Med Chem Lett, 2004).

In general, IC50 refers to the concentration that inhibits the measured activity by half. A high value points to weaker potency in that assay. Regarding `COc1cccc2c(=O)oc(-c3ccccc3Br)nc12`, the half-inhibitory concentration (IC50) result in the assay on MRC5 [1] is listed as “Not Active”.
In assay [2], `COc1cccc2c(=O)oc(-c3ccc(Cl)cc3)nc12` returned an ED50 of 0.5 µg/mL (≈ 1.74 µM). In the assay on MRC5 [3], this molecule registered an IC50 of 7.59 µg/mL (≈ 26.4 µM).
In turn, `COc1cccc2c(=O)oc(-c3ccc(Br)cc3)nc12` displayed an ED50 in assay [2] of 1 µg/mL (≈ 3.01 µM). The midpoint of inhibition in the assay on MRC5 [3], the IC50, lay at 6.08 µg/mL (≈ 18.3 µM).
As to `COc1cccc2c(=O)oc(-c3ccccc3)nc12`, it took 6.83 µg/mL (≈ 27 µM) to reach half-maximal inhibition in the assay with MRC5 [3] (IC50).
In the assay on MRC5 [3], `Cc1c2oc3c(C)ccc(C(=O)N[C@@H]4C(=O)N[C@H](C(C)C)C(=O)N5CCC[C@H]5C(=O)N(C)CC(=O)N(C)[C@@H](C(C)C)C(=O)O[C@@H]4C)c3nc-2c(C(=O)N[C@@H]2C(=O)N[C@H](C(C)C)C(=O)N3CCC[C@H]3C(=O)N(C)CC(=O)N(C)[C@@H](C(C)C)C(=O)O[C@@H]2C)c(N)c1=O` [DACTINOMYCIN] (I: T[dV]P[Sar][NMeV] / II: T[dV]P[Sar][NMeV]; ester I:1-I:C, II:1-II:C; linker I:N-II:N via Actinocin(1to9)) registered an IC50 of 0.02 µg/mL (≈ 0.0159 µM).
Consider `O=c1oc(-c2ccccc2F)nc2c1ccc1ccccc12`, for which the IC50 entry in the assay with MRC5 [1] is on record as “Not Active”.
For the molecule `COc1cccc2c(=O)oc(-c3cccc(Cl)c3)nc12`, it took 5.06 µg/mL (≈ 17.6 µM) to reach half-maximal inhibition in the assay with MRC5 [3] (IC50).
As to `COc1cccc2c(=O)oc(-c3ccccc3F)nc12`, in the assay on MRC5 [3], inhibition was half-maximal at 1.92 µg/mL (≈ 7.08 µM) (IC50).
In the assay on MRC5 [3], `COc1cccc2c(=O)oc(-c3ccccc3Cl)nc12` yielded a 50% inhibitory concentration (IC50) of 5.79 µg/mL (≈ 20.1 µM).
Take `O=c1oc(-c2ccccc2Cl)nc2c1ccc1ccccc12`: in the assay with MRC5 [1], the IC50 entry was “Not Active”.
As for `O=c1oc(-c2ccccc2Br)nc2c1ccc1ccccc12`, the IC50 result in the assay on MRC5 [1] is on record as “Not Active”.
